A selection: hits, their analogues and other compounds. The true share with any hit is near 2.4%.
MC4R antag cAMP = MC4R antagonists of cAMP signaling, primary screen, cell-based, TR-FRET, antagonist arm of biased-ligand search | inhibition, % at 6.5 µM | MC4R-expressing cells, MTII-stimulated cAMP, LANCE TR-FRET | hit rate 0.48% among 360,000;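 active = inhibition above its plate's cutoff, the mean of tested wells on that plate plus 3 SD, cut at about 29% in these data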;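 note: 0% = Melanotan II alone and 100% = Melanotan II plus saturating MCL0020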
Target sequence (P32245 whole entry, looked up): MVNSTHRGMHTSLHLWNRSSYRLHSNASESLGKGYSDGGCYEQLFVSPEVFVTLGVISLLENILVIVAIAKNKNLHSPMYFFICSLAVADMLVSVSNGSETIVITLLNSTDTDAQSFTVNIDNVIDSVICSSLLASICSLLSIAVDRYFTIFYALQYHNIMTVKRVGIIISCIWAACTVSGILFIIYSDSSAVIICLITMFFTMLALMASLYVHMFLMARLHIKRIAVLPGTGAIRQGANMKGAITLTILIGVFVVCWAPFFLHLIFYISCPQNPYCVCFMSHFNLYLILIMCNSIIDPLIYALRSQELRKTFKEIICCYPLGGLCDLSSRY
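System: U2OS-MC4R stable cell line; Technique: Eu-cAMP/anti-cAMP TR-FRET, emission 671 nm; Repeats: single well per compound; Also added: Melanotan II; Dosing: one concentration, 6.5 µM nominal; Schedule: 30-min compound, 1-h challenge, 1-h detection, room temperature.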
OPRM1-OPRD1 ag = agonists of OPRM1-OPRD1 heterodimerization, primary screen, cell-based, luminescence; Mu-type opioid receptor (Homo sapiens) + Delta-type opioid receptor (Homo sapiens), …; cells; activation, % at 9.3 µM; hit rate 0.3% among 340,000; AID 504326, 2011; in the data active = activation above about 18%;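 note: 0% = vehicle-treated cells and 100% = reference agonist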
HTR5A inv ctr = HTR5A inverse agonists in luminescence cell assay, primary screen, counter-screen for OPRM1-OPRD1 heterodimer inverse agonist project, full-deck HTS; inhibition, % at 9.3 µM; hit rate 0.083% among 340,000; HTR5A cell line, inverse agonism; 5-hydroxytryptamine receptor 5A (Homo sapiens), P47898; in the data active = inhibition mostly above about 23%, no sharp cut-off; inactive = mostly below about 18%;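 note: 0% = cells with DMSO and 100% = no-cell wells with DMSO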
Target sequence (P47898 whole entry, looked up): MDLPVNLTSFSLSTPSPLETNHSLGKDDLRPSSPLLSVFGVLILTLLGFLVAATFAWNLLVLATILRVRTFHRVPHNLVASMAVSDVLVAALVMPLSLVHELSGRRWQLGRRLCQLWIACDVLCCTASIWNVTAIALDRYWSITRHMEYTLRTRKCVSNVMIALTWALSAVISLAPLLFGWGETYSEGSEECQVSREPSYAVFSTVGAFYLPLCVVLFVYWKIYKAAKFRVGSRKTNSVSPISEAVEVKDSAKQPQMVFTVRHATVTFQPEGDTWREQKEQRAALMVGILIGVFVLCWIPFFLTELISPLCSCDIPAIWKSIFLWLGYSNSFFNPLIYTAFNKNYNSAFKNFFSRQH
MC4R barr agon = MC4R agonists recruiting beta-arrestin, primary screen, cell-based, luminescence, agonist arm of biased-ligand search; Melanocortin receptor 4 (Homo sapiens), P32245; U2OS MC4R beta-arrestin complementation; percent of melanotan II response, DMSO zero; activation, % at 8.9 µM; hit rate 0.98% among 360,000;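 active = activation above a per-plate cutoff, the mean activation of sample wells on that plate plus 3 SD, cut at about 8% in these data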
MOR-DOR inv ag = inverse agonists of MOR-DOR heterodimerization, primary screen, cell-based, luminescence | Mu-type opioid receptor (Homo sapiens) + Delta-type opioid receptor (Homo sapiens), … | cell-based MOR-DOR heterodimer luminescence, inverse agonism | inhibition, % at 9.3 µM | hit rate 0.21% among 340,000; in the data active = inhibition above about 22%, passing the limit was not always enough;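 note: 0% = cells with DMSO and 100% = wells without cells with DMSO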
HTR5A ag = HTR5A agonists in luminescence cell assay, primary screen, counter-screen for OPRM1-OPRD1 heterodimer agonist project, full-deck HTS; 5-hydroxytryptamine receptor 5A (Homo sapiens), P47898; cell-based; activation, % at 9.3 µM; hit rate 0.61% among 340,000; AID 504692, 2011; in the data active = activation mostly above about 9.5%, no sharp cut-off; inactive = mostly below about 7.6%;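 note: 0% = cells with vehicle only and 100% = reference agonist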
An asterisk follows results filed as active.

For CCOC(=O)c1ccc(NC(=O)Nc2cccc(C)n2)cc1 the results were MC4R antag cAMP 15.9, OPRM1-OPRD1 ag 3.1, HTR5A inv ctr -0.8, MC4R barr agon 2.1, MOR-DOR inv ag -21.0 and HTR5A ag -3.2.
`Cc1ccc(NN=C2c3ccccc3-c3ccccc32)cc1` gave MC4R antag cAMP 14.0, OPRM1-OPRD1 ag 7.9, HTR5A inv ctr -2.0, MC4R barr agon 8.4*, MOR-DOR inv ag -43.8 and HTR5A ag 6.2.
Cc1ccc2nc(Cl)c3nnnn3c2c1 was read as MC4R antag cAMP 22.1, OPRM1-OPRD1 ag -7.0, HTR5A inv ctr 0.5, MC4R barr agon -2.6, MOR-DOR inv ag 38.2* and HTR5A ag -0.2.
COc1ccc(/C=N\n2nnc3ccccc32)cc1 was read as MC4R antag cAMP 10.2, OPRM1-OPRD1 ag 3.0, HTR5A inv ctr -18.1, MC4R barr agon 9.0*, MOR-DOR inv ag -14.8 and HTR5A ag 0.0.
For CC1CCC(C(C)C)C(OCC(O)CNC(C)(C)C)C1 (stereo not drawn) the results were MC4R antag cAMP -2.1, OPRM1-OPRD1 ag 0.7, HTR5A inv ctr -30.9, MC4R barr agon -2.0, MOR-DOR inv ag -3.7 and HTR5A ag 4.5.
For CCOC(=O)CSc1nc(N)c(C#N)c(-c2ccc(OCC)cc2)c1C#N the results were MC4R antag cAMP 23.2, OPRM1-OPRD1 ag -0.3, HTR5A inv ctr 4.0, MC4R barr agon 9.4*, MOR-DOR inv ag 1.7 and HTR5A ag 3.5.
CCOc1ccc(C2/C(=C(\O)c3cccc(OC)c3)C(=O)C(=O)N2c2ccccn2)cc1OC (stereo not drawn) was read as MC4R antag cAMP 14.5, OPRM1-OPRD1 ag -2.2, HTR5A inv ctr -34.4, MC4R barr agon -1.5, MOR-DOR inv ag 11.3 and HTR5A ag 3.8.
Screening c1ccc2c(c1)[nH]c1c3ccccc3sc21 returned MC4R antag cAMP 14.4, OPRM1-OPRD1 ag 7.9, HTR5A inv ctr -19.6, MC4R barr agon 8.3*, MOR-DOR inv ag -40.6 and HTR5A ag 5.4.
COc1ccc(F)cc1-c1cc(C(=O)NCc2ccc(C(F)(F)F)cc2)[nH]n1 was read as MC4R antag cAMP 2.4 and MC4R barr agon 4.4.
`Cc1ccnc(NC(=O)CCNC(=O)c2ccccc2Cl)c1` gave MC4R antag cAMP 1.8, OPRM1-OPRD1 ag -1.2, HTR5A inv ctr -1.4, MC4R barr agon -2.1, MOR-DOR inv ag 8.2 and HTR5A ag -1.7.
Screening COc1ccc(OCC(O)Cn2c(=N)n(Cc3ccccc3)c3ccccc32)cc1 (stereo not drawn) returned MC4R antag cAMP -1.6, OPRM1-OPRD1 ag -1.0, HTR5A inv ctr 17.8, MC4R barr agon 0.2, MOR-DOR inv ag 5.2 and HTR5A ag -0.2.
Screening COc1ccccc1NC(=O)COc1ccc(C(=O)NCc2ccccc2)cc1OC returned MC4R antag cAMP 10.5, OPRM1-OPRD1 ag 1.3, HTR5A inv ctr -10.9, MC4R barr agon -2.5, MOR-DOR inv ag -5.8 and HTR5A ag 4.4.
For CSc1ccc(C2C(C(=O)c3ccco3)=C(O)C(=O)N2c2nnc(SC)s2)cc1 (stereo not drawn) the results were MC4R antag cAMP 32.9*, OPRM1-OPRD1 ag -1.1, HTR5A inv ctr -1.3, MC4R barr agon -2.3, MOR-DOR inv ag 5.4 and HTR5A ag 0.3.
Cc1nn(-c2ccccc2)c(C)c1NC(=O)COc1ccc(C#N)cc1 was read as MC4R antag cAMP 8.8, OPRM1-OPRD1 ag -2.3, HTR5A inv ctr -12.1, MC4R barr agon -1.6, MOR-DOR inv ag 12.2 and HTR5A ag 4.9.
Screening Cc1cc(C)n(-c2ccc(C(=O)OCC(=O)NC(c3ccccc3)c3ccccc3)cc2)n1 returned MC4R antag cAMP 20.0, OPRM1-OPRD1 ag 5.0, HTR5A inv ctr -43.6, MC4R barr agon 9.3*, MOR-DOR inv ag -25.4 and HTR5A ag 13.3.
For C#CCOCCOCCOCCNc1nc(N2CCN(C(=O)[C@H](CCCCN)n3cc(CN)nn3)CC2)nc(N2CCN(C(=O)[C@H](CCC(=O)O)n3cc([C@@H](N)CCSC)nn3)CC2)n1 the results were MC4R antag cAMP 0.0, OPRM1-OPRD1 ag -1.9, HTR5A inv ctr -11.4, MC4R barr agon -1.1, MOR-DOR inv ag 9.1 and HTR5A ag 3.3.
For O=C(CSc1nnc2ccc(-c3ccc(F)cc3)nn12)N1CCCC1 the results were MC4R antag cAMP 32.7*, OPRM1-OPRD1 ag -0.2, HTR5A inv ctr -9.0, MC4R barr agon 3.4, MOR-DOR inv ag 0.9 and HTR5A ag -0.1.
`CCCCOc1ccc(-c2c(C(=O)Nc3ccccc3)c(C)[nH]c(=S)c2C#N)cc1` gave MC4R antag cAMP 20.0, OPRM1-OPRD1 ag 3.5, HTR5A inv ctr -34.5, MC4R barr agon 1.2, MOR-DOR inv ag -22.8 and HTR5A ag 13.9*.
O=C(CCN=C1NS(=O)(=O)c2ccccc21)OCC(=O)c1ccccc1Cl was read as MC4R antag cAMP 6.6, OPRM1-OPRD1 ag -3.8, HTR5A inv ctr -0.3, MC4R barr agon -3.1, MOR-DOR inv ag 19.8 and HTR5A ag 0.1.
COc1cc(NC(=O)c2cc(OC)c(OC)c(OC)c2)c2ncccc2c1 was read as MC4R antag cAMP 4.8, OPRM1-OPRD1 ag -1.6, HTR5A inv ctr -5.5, MC4R barr agon 2.7, MOR-DOR inv ag 8.6 and HTR5A ag 9.0.
For Fc1ccc(/C=C2\CCCC3=C2Nc2ncnn2C3c2ccc(F)cc2)cc1 (stereo not drawn) the results were MC4R antag cAMP 9.2, OPRM1-OPRD1 ag 5.7, HTR5A inv ctr -59.4, MC4R barr agon -0.1, MOR-DOR inv ag -31.1 and HTR5A ag 10.5*.
Screening CCC(=O)Nc1ccc(NC(=O)CSc2nc3cc4c(cc3cc2C)CCC4)cc1 returned MC4R antag cAMP 1.3, OPRM1-OPRD1 ag -0.9, HTR5A inv ctr -5.7, MC4R barr agon 9.4*, MOR-DOR inv ag 5.0 and HTR5A ag 8.4.
`COc1cccc(C(=O)Nc2ccc3c(cc2=O)[C@@H](NC(C)=O)CCc2cc(OC)c(OC)c(OC)c2-3)c1` gave MC4R antag cAMP 2.2, OPRM1-OPRD1 ag 1.3, HTR5A inv ctr -194.1, MC4R barr agon -1.6, MOR-DOR inv ag -6.2 and HTR5A ag 52.3*.
CCc1ccc(S(=O)(=O)c2nnn3c2nc(NCCNC(C)=O)c2ccccc23)cc1 was read as MC4R antag cAMP -24.9, OPRM1-OPRD1 ag 2.1, HTR5A inv ctr -27.5, MC4R barr agon 3.0, MOR-DOR inv ag -13.6 and HTR5A ag 11.1*.
Screening O=C(NS(=O)(=O)Nc1ccccc1)C1=C(N2CCCC2)COC1=O returned MC4R antag cAMP 4.4, OPRM1-OPRD1 ag -0.8, HTR5A inv ctr -2.8, MC4R barr agon -0.5, MOR-DOR inv ag 4.3 and HTR5A ag 1.1.
O=C(/C=C/c1ccccc1)C1=C(O)C(=O)N(CCO)C1c1cccc([N+](=O)[O-])c1 (stereo not drawn) was read as MC4R antag cAMP 9.1 and MC4R barr agon -0.1.

Screens deposited in PubChem by The Scripps Research Institute Molecular Screening Center.
